# Measurements from PubChem BioAssay AID623981 (Broad Institute, 2012).
# Values joined by “and” are separate entries in the source; they are usually repeats but may differ in a detail not shown here. Identical values can stand only once. Active and inactive are the calls of the source.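 How the source made its calls: active means compounds lowering growth signal whose fitted half-effect dose is at most twice their top tested dose; inconclusive means flat fit with moderate inhibition, or poor curve fit; inactive means the rest.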
# Tested on: not listed separately
# Assay: C. albicans CaCi-2 growth inhibitors, compound alone – CaCi-2 strain, dry powder, plate reader, set 3, dose response (AID 623981)
# Details: C. albicans CaCi-2 growth, Alamar Blue fluorescence, 48 h; at 3 µM (top of the series)
# In short: (§1)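 Assay system: fluconazole-resistant Candida albicans strain CaCi-2; input: inoculum A600 0.00015; buffer or medium: defined RPMI 1640 with MOPS buffer, uridine, glucose, Pen/Strep; incubation: 48 h at 37 °C, humidified, plus 2 h stain; technique: Alamar Blue fluorescence; benchmarks: amphotericin 10 µM as positive control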
row,SMILES,"activity change, negative = inhibition"
1,C/C=C/[C@@H]1[C@H]2C[C@@H](C)CC[C@@H]2C(C)=C[C@H]1C(=O)c1c(O)c(-c2ccc(O)cc2)c[nH]c1=O,47.9% (inactive)

# Tested on: C. albicans CaCi-2 growth, Alamar Blue fluorescence, 48 h
# Assay: as above
# Details: not given
# In short: as §1
row,SMILES,AC50
1,CCOC(=O)N1C(=O)C2(CCCCC2)N(c2ccc(C)cc2)C1=S,2740 nM and 3070 nM
2,CC1/C=C/C=C\C=C\C=C\C=C\C=C\C=C\C(O[C@H]2OC(C)C(O)C(N)C2O)CC2OC(O)(CC(O)CC(O)C(O)CCC(O)CC(O)CC(=O)OC(C)C(C)C1O)CC(O)C2C(=O)O (stereo partly drawn),92.3 nM
3,CCOC(=O)N1C(=O)C2(CCCCC2)N(c2ccccc2)C1=S,697 nM
4,CCOC(=O)N1C(=O)C2(CCCCC2)N(c2ccc(C#N)cc2)C1=S,307 nM
5,CCOC(=O)N1C(=O)C2(CCCCC2)N(c2cccc(C)c2)C1=S,1260 nM
6,CCOC(=O)N1C(=O)C2(CCCCC2)N(c2ccc(F)cc2)C1=S,150 nM
7,CCOC(=O)N1C(=O)C2(CCCCC2)N(c2ccc(Cl)cc2)C1=S,221 nM
